Results from PubChem BioAssay AID463080 (The Scripps Research Institute Molecular Screening Center, 2010).

target: Wee1-like protein kinase (Homo sapiens) (UniProt P30291); test: WEE1 degradation inhibition, concentration series – cell-based, HeLa, WEE1K328M-luciferase, luminescence, assay provider, late-stage follow-up (AID 463080); conditions: HeLa WEE1K328M-luciferase stabilization
In short: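 Incubation: 20 h compound treatment at 37 °C. Test system: transfected HeLa with WEE1 K328M–luciferase reporter. Repeats: four replicate wells. Signal: lytic luciferase luminescence. Read-out: EC50 of WEE1-fusion to luciferase-only luminescence ratio, higher meaning stabilization.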

Wee1-like protein kinase (Homo sapiens), sequence (P30291 whole entry K328M, the tested form may be a part): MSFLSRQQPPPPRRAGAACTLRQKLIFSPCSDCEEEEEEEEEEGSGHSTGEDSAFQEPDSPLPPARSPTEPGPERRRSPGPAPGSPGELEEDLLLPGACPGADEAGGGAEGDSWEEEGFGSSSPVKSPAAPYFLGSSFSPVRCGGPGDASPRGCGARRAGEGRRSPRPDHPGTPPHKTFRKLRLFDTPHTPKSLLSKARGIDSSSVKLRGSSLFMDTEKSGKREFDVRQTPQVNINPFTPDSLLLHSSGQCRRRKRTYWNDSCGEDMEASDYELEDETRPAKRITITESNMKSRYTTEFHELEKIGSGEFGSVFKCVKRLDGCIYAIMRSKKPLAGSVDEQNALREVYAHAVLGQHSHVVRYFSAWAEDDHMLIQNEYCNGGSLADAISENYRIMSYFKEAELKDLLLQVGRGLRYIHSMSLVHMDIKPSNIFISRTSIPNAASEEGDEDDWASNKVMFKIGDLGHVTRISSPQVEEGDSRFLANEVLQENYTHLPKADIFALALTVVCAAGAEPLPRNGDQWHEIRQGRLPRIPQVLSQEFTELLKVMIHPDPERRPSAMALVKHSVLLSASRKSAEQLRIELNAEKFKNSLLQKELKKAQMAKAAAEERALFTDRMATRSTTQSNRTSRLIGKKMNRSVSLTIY

EC50, active:
c1ccc2[nH]c(CNc3nc(N4CCOCC4)nc4c3ncn4-c3ccsc3)nc2c1 0.624 µM, CCOC(=O)c1cccc2[nH]c(CNc3nc(N4CCOCC4)nc4c3ncn4-c3ccsc3)nc12 0.207 µM, CC(C)n1cnc2c(NCc3nc4c([N+](=O)[O-])cccc4[nH]3)nc(N3CCOCC3)nc21 0.201 µM, O=[N+]([O-])c1cccc2[nH]c(CNc3nc(N4CCOCC4)nc4c3ncn4-c3ccsc3)nc12 0.04 µM, Clc1ccc2nc(CNc3nc(N4CCOCC4)nc4c3ncn4-c3ccsc3)[nH]c2c1 0.164 µM
